Measurements from ChEMBL document CHEMBL1156652, “Antiurolithic effect of lupeol and lupeol linoleate in experimental hyperoxaluria” (J Nat Prod, 2008).
Activity calls are given as the source filed them.

Legend:
[1] = tested on: Rattus norvegicus; assay: Increase in vitamin E level in kidney of ethylene glycol-induced hyperoxaluria Wistar rat model assessed per mg of protein at 50 mg/kg/day, po for 28 days; format: functional
Method in brief: (§1)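 Ethylene glycol-hyperoxaluric male Wistar rats (0.75% in drinking water, 28 days), co-dosed orally at 50 mg/kg body wt/day. Kidney homogenate, 10% in 0.01 M Tris-HCl pH 7.4. SOD unit defined as 50% inhibition of pyrogallol autoxidation; CAT as µmol H2O2 utilized/min. GSH, vitamins C and E as µg/mg protein. Mean ± SEM, 6 rats/group.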

[2] = tested on: Rattus norvegicus; assay: Effect on vitamin E level in kidney of Wistar rat assessed per mg of protein at 50 mg/kg/day, po for 28 days; format: functional
Method in brief: (§2)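 Normal male Wistar rats, no ethylene glycol, dosed orally at 50 mg/kg body wt/day for 28 days. Kidney homogenate, 10% in 0.01 M Tris-HCl pH 7.4. SOD unit defined as 50% inhibition of pyrogallol autoxidation; CAT as µmol H2O2 utilized/min. GSH, vitamins C and E as µg/mg protein. Protein by Lowry. Mean ± SEM, 6 rats/group.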

[3] = tested on: Rattus norvegicus; assay: Increase in superoxide dismutase activity in kidney of ethylene glycol-induced hyperoxaluria Wistar rat model assessed per mg of protein at 50 mg/kg/day, po for 28 days; format: functional; method in brief: as §1
[4] = tested on: Rattus norvegicus; assay: Protective effect in kidney of ethylene glycol-induced hyperoxaluria Wistar rat model assessed as normal glomerulus/tubule at 50 mg/kg/day, po for 28 days; format: functional, organism-based
Method in brief: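 Hyperoxaluria induced with 0.75% ethylene glycol in drinking water for 28 days, with concurrent oral dosing at 50 mg/kg body wt/day. Kidney portions fixed in 10% formalin, stained with hematoxylin and eosin, and examined by light microscopy for glomeruli, tubules, crystal deposits and infiltration.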

[5] = tested on: Rattus norvegicus; assay: Reduction of xanthine oxidase activity in kidney of ethylene glycol-induced hyperoxaluria Wistar rat model assessed per mg of protein at 50 mg/kg/day, po for 28 days; format: functional
Method in brief: (§3)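 Hyperoxaluria produced with 0.75% ethylene glycol in drinking water for 28 days, with concurrent oral dosing at 50 mg/kg body wt/day. Liver and kidney homogenized 10% in ice-cold 0.01 M Tris-HCl pH 7.4. LDH assayed with glyoxylate as substrate; GAO and XO by published methods. Mean ± SEM, 6 rats/group.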

[6] = tested on: Rattus norvegicus; assay: Nephrotoxicity in Wistar rat at 50 mg/kg/day, po for 28 days; format: toxicity, organism-based; design: route oral; settings: in vivo, 672 h
Method in brief: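 Male Wistar rats (120 ± 20 g), six per group, dosed orally once daily for 28 days, alone or alongside 0.75% ethylene glycol in drinking water to induce hyperoxaluria. After decapitation, kidneys were homogenized (10%) in ice-cold 0.01 M Tris-HCl pH 7.4 for ALP and γ-GT assays, or formalin-fixed, H&E-stained and examined by light microscopy. Data reported as mean ± SEM.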

[7] = tested on: Rattus norvegicus; assay: Increase in glutathione level in kidney of ethylene glycol-induced hyperoxaluria Wistar rat model assessed per mg of protein at 50 mg/kg/day, po for 28 days; format: functional; method in brief: as §1
[8] = tested on: Rattus norvegicus; assay: Effect on ferrous sulfate-induced lipid peroxidation levels in kidney of Wistar rat assessed as malondialdehyde release per mg of protein at 50 mg/kg/day, po for 28 days; format: functional
Method in brief: (§4)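 Normal male Wistar rats (120 ± 20 g), no ethylene glycol, given drug orally at 50 mg/kg body wt/day for 28 days. Kidney homogenized 10% in ice-cold 0.01 M Tris-HCl, pH 7.4. Lipid peroxidation read as malondialdehyde released, with 10 mM ferrous sulfate or 0.2 mM ascorbate as inducer. Mean ± SEM, 6 rats/group.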

[9] = tested on: Rattus norvegicus; assay: Effect on vitamin C level in kidney of Wistar rat assessed per mg of protein at 50 mg/kg/day, po for 28 days; format: functional; method in brief: as §2
[10] = tested on: Rattus norvegicus; assay: Renoprotective effect in ethylene glycol-hyperoxaluria Wistar rat model assessed as increase in renal alkaline phosphatase activity per mg of protein at 50 mg/kg/day, po for 28 days; format: functional
Method in brief: (§5)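 Ethylene glycol given at 0.75% in drinking water for 28 days to male Wistar rats, with concurrent oral dosing at 50 mg/kg body wt/day. Kidney homogenate in 0.01 M Tris-HCl pH 7.4. ALP read as phenol liberated from disodium phenyl phosphate, Folin colour at alkaline pH; γ-GT as p-nitroaniline liberated/min/mg protein. Mean ± SEM, 6 rats/group.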

[11] = tested on: Rattus norvegicus; assay: Effect on renal gamma glutamyl transferase activity in Wistar rat assessed mg of protein at 50 mg/kg/day, po for 28 days; format: functional
Method in brief: (§6)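 Normal male Wistar rats, no ethylene glycol, dosed orally at 50 mg/kg body wt/day for 28 days. Kidney homogenate in 0.01 M Tris-HCl pH 7.4. ALP read as phenol liberated from disodium phenyl phosphate, Folin colour at alkaline pH; γ-GT as p-nitroaniline liberated/min/mg protein. Mean ± SEM, 6 rats/group.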

[12] = tested on: Rattus norvegicus; assay: Renoprotective effect in ethylene glycol-hyperoxaluria Wistar rat model assessed as increase in renal gamma glutamyl transferase activity mg of protein at 50 mg/kg/day, po for 28 days; format: functional; method in brief: as §5
[13] = tested on: Rattus norvegicus; assay: Increase in glutathione peroxidase activity in kidney of ethylene glycol-induced hyperoxaluria Wistar rat model assessed per mg of protein at 50 mg/kg/day, po for 28 days; format: functional; method in brief: as §1
[14] = tested on: Rattus norvegicus; assay: Effect on lactate dehydrogenase activity in liver of Wistar rat assessed per mg of protein at 50 mg/kg/day, po for 28 days; format: functional
Method in brief: (§7)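 Normal male Wistar rats, no ethylene glycol, given oral dosing at 50 mg/kg body wt/day for 28 days. Liver and kidney homogenized 10% in ice-cold 0.01 M Tris-HCl pH 7.4. LDH assayed with glyoxylate as substrate; GAO and XO by published methods. Mean ± SEM, 6 rats/group.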

[15] = tested on: Rattus norvegicus; assay: Effect on xanthine oxidase activity in kidney of Wistar rat assessed per mg of protein at 50 mg/kg/day, po for 28 days; format: functional; method in brief: as §7
[16] = tested on: Rattus norvegicus; assay: Reduction of lactate dehydrogenase activity in kidney of ethylene glycol-induced hyperoxaluria Wistar rat model assessed per mg of protein at 50 mg/kg/day, po for 28 days; format: functional; method in brief: as §3
[17] = tested on: Rattus norvegicus; assay: Reduction in ferrous sulfate-induced lipid peroxidation levels in kidney of ethylene glycol-induced hyperoxaluria Wistar rat model assessed as malondialdehyde release per mg of protein at 50 mg/kg/day, po for 28 days; format: functional
Method in brief: as §4, with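 “Male” for “Normal male”, “given 0.75%” for “(120 ± 20 g), no”, “glycol in drinking water for 28 days, with” for “glycol, given”, “throughout.” for “for 28 days.”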

[18] = tested on: Rattus norvegicus; assay: Reduction in ascorbate-induced lipid peroxidation levels in kidney of ethylene glycol-induced hyperoxaluria Wistar rat model assessed as malondialdehyde release per mg of protein at 50 mg/kg/day, po for 28 days; format: functional
Method in brief: as §4, with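 “Male” for “Normal male”, “given 0.75%” for “(120 ± 20 g), no”, “glycol in drinking water for 28 days, with” for “glycol, given”, “throughout.” for “for 28 days.”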

[19] = tested on: Rattus norvegicus; assay: Reduction of lactate dehydrogenase activity in liver of ethylene glycol-induced hyperoxaluria Wistar rat model assessed per mg of protein at 50 mg/kg/day, po for 28 days; format: functional; method in brief: as §3
[20] = tested on: Rattus norvegicus; assay: Effect on superoxide dismutase activity in kidney of Wistar rat assessed per mg of protein at 50 mg/kg/day, po for 28 days; format: functional; method in brief: as §2
[21] = tested on: Rattus norvegicus; assay: Increase in vitamin C level in kidney of ethylene glycol-induced hyperoxaluria Wistar rat model assessed per mg of protein at 50 mg/kg/day, po for 28 days; format: functional; method in brief: as §1
[22] = tested on: Rattus norvegicus; assay: Effect on glutathione peroxidase activity in kidney of Wistar rat assessed per mg of protein at 50 mg/kg/day, po for 28 days; format: functional; method in brief: as §2
[23] = tested on: Rattus norvegicus; assay: Effect on catalase activity in kidney of Wistar rat assessed per mg of protein at 50 mg/kg/day, po for 28 days; format: functional; method in brief: as §2
[24] = tested on: Rattus norvegicus; assay: Reduction of glycolic acid oxidase activity in liver of ethylene glycol-induced hyperoxaluria Wistar rat model assessed per mg of protein at 50 mg/kg/day, po for 28 days; format: functional; method in brief: as §3
[25] = tested on: Rattus norvegicus; assay: Effect on glycolic acid oxidase activity in liver of Wistar rat assessed per mg of protein at 50 mg/kg/day, po for 28 days; format: functional; method in brief: as §7
[26] = tested on: Rattus norvegicus; assay: Increase in catalase activity in kidney of ethylene glycol-induced hyperoxaluria Wistar rat model assessed per mg of protein at 50 mg/kg/day, po for 28 days; format: functional; method in brief: as §1
[27] = tested on: Rattus norvegicus; assay: Effect on renal alkaline phosphatase activity in Wistar rat assessed per mg of protein at 50 mg/kg/day, po for 28 days; format: functional; method in brief: as §6
[28] = tested on: Rattus norvegicus; assay: Effect on xanthine oxidase activity in liver of Wistar rat assessed per mg of protein at 50 mg/kg/day, po for 28 days; format: functional; method in brief: as §7
[29] = tested on: Rattus norvegicus; assay: Effect on glutathione level in kidney of Wistar rat assessed per mg of protein at 50 mg/kg/day, po for 28 days; format: functional; method in brief: as §2
[30] = tested on: Rattus norvegicus; assay: Reduction of xanthine oxidase activity in liver of ethylene glycol-induced hyperoxaluria Wistar rat model assessed per mg of protein at 50 mg/kg/day, po for 28 days; format: functional; method in brief: as §3
[31] = tested on: Rattus norvegicus; assay: Effect on ascorbate-induced lipid peroxidation levels in kidney of Wistar rat assessed as malondialdehyde release per mg of protein at 50 mg/kg/day, po for 28 days; format: functional; method in brief: as §4
[32] = tested on: Rattus norvegicus; assay: Effect on lactate dehydrogenase activity in kidney of Wistar rat assessed per mg of protein at 50 mg/kg/day, po for 28 days; format: functional; method in brief: as §7

Compound	Activity [1] [µg]	Activity [2] [µg]	Activity [3]	Activity [4]	Activity [5]	Activity [6]	Activity [7] [µg]	Activity [8] [nmol]	Activity [9] [µg]	Activity [10] [µmol/min]	Activity [11] [nmol/min]	Activity [12] [nmol/min]	Activity [13] [µg/min]	Activity [14]	Activity [15]	Activity [16]	Activity [17] [nmol]	Activity [18] [nmol]	Activity [19]	Activity [20]	further results
C=C(C)[C@@H]1CC[C@]2(C)CC[C@]3(C)C(CC[C@@H]4[C@@]5(C)CC[C@H](OC(=O)CCCCCCC/C=C/C/C=C/CCCCC)C(C)(C)[C@@H]5CC[C@]43C)[C@@H]12 (some centres undefined) [LUPEOL LINOLEATE]	0.97	1.06	4.82	Active	0.97	Non-toxic	4.59	12.2	1.89	1.65	8.79	8.62	8.01	2.33	0.9	2.26	13.38	4.95	2.39	5	Activity [21]: 1.74 µg; Activity [22]: 8.32 µg/min; Activity [23]: 164.9 µmol/min; Activity [24]: 3.12 nmol; Activity [25]: 2.75 nmol; Activity [26]: 155.3 µmol/min; Activity [27]: 1.68 µmol/min; Activity [28]: 1.28; Activity [29]: 4.76 µg; Activity [30]: 1.39; Activity [31]: 4.45 nmol; Activity [32]: 2.01
C=C(C)[C@@H]1CC[C@]2(C)CC[C@]3(C)[C@H](CC[C@@H]4[C@@]5(C)CC[C@H](O)C(C)(C)[C@@H]5CC[C@]43C)[C@@H]12 [LUPEOL]	0.91	1.04	4.67	Active	1.09	Non-toxic	4.27	12.14	1.86	1.53	8.73	8.28	7.11	2.35	0.93	2.41	15.11	5.11	2.42	5.04	Activity [21]: 1.6 µg; Activity [22]: 8.31 µg/min; Activity [23]: 164.2 µmol/min; Activity [24]: 3.61 nmol; Activity [25]: 2.77 nmol; Activity [26]: 141.6 µmol/min; Activity [27]: 1.72 µmol/min; Activity [28]: 1.31; Activity [29]: 4.75 µg; Activity [30]: 1.54; Activity [31]: 4.5 nmol; Activity [32]: 2.05
